Assay outcomes deposited in PubChem BioAssay by The Scripps Research Institute Molecular Screening Center.
OX1R antag-1: OX1R (human) antagonism; O43613; 330,000 tested, 1.8% active; OX1R-expressing cells, FRET antagonist read-out; inhibition, % at 6.6 µM; in the data active means inhibition mostly above about 38%, no sharp cut-off; inactive means mostly below about 40%;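 further: 0% = agonist challenge alone and 100% = reference antagonist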
Target sequence (O43613 whole entry, looked up): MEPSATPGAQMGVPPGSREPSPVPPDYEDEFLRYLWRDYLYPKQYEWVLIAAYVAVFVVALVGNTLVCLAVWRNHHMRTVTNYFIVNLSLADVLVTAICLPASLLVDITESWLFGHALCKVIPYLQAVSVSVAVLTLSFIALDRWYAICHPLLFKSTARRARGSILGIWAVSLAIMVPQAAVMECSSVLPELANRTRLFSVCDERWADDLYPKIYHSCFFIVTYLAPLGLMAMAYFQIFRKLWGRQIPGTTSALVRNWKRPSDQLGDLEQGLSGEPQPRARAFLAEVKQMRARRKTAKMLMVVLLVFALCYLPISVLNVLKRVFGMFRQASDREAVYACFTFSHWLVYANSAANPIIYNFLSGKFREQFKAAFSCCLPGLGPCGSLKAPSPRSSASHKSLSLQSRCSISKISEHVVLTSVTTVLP
GPR7 antag: human neuropeptides B/W receptor 1 antagonism; GPR7-expressing cells, fluorescence antagonist assay; inhibition, % at 4.4 µM; 290,000 tested, 1.1% active; in the data active means inhibition above about 16%, passing the limit was not always enough;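 further: cells stimulated with the agonist NPW; 0% = agonist with vehicle and 100% = vehicle without agonist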
GalR3 antagonist: human GalR3 antagonism; HEK293 GalR3-CNG cAMP membrane potential fluorescence; galR3 body fused to GalR1 C-terminus; inhibition, % at 3 µM; O60755; 360,000 tested, 0.44% active;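 active means inhibition above the screen-wide average plus 3 SD, cut at about 13% in these data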;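 further: forskolin and galanin both at EC90 stimulate the cells; cAMP rise reported by CNG channel membrane potential dye signal; 0% = forskolin plus galanin with DMSO and 100% = forskolin alone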
OX1R antag-2: human HCRTR1 antagonism. CHO/OX1R cells, Fluo-8 calcium fluorescence, orexin A. inhibition, % at 5 µM. 330,000 tested, 0.43% active. AID 434989;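 active means inhibition above its plate's threshold, mean inhibition of all tested compounds on the plate plus 3 SD, cut at about 37% in these data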;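 further: 0% = orexin A challenge wells and 100% = SB-334867-A antagonist wells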
CHO parental Ca: signal in parental CHO cells, OX1R antagonist counter-screen; parental CHO-K1, ATP-induced calcium, Fluo-8 fluorescence; inhibition, % at 5.6 µM; 330,000 tested, 0.63% active; AID 463079;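 active means inhibition above that plate's mean sample inhibition plus 3 SD, cut at about 26% in these data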;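 further: 0% = ATP-challenged DMSO wells and 100% = DMSO wells without ATP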
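Material: parental CHO cells / Compound: single nominal dose of 5.6 µM per compound / Signal: Fluo-8 fluorescence / Replicates: singlicate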
GPR7 antag conf: human GPR7 antagonism, confirmation assay | inhibition, % at 4.4 µM | shares compounds with GPR7 antag | 2,400 tested, 52% active | AID 1952 | GPR7-expressing cells, calcium fluorescence antagonist mode; in the data active means inhibition above about 24%;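 further: stimulated with the GPR7 agonist NPW; 0% = agonist plus vehicle and 100% = vehicle alone without agonist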
MCHR1 antagonist: counter-screen for GPR7 antagonists: antagonists of human MCHR1 | inhibition, % at 4.4 µM | MCHR1-expressing cells, fluorescence antagonist assay | shares compounds with GPR7 antag | 2,400 tested, 62% active; in the data active means inhibition above about 22%;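 further: 0% = vehicle with agonist and 100% = vehicle without agonist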
* hit, by the source's call; . = no result shown. Only some compounds are listed: those with a hit (about 3.1% of all), similar ones and a draw of the others.

SMILES	OX1R antag-1	GPR7 antag	GalR3 antagonist	OX1R antag-2	CHO parental Ca	GPR7 antag conf	MCHR1 antagonist
O=c1c2cc(NC(=S)NCCCN3CCC(Cc4ccccc4)CC3)ccc2nc2n1CCCCC2	16	22*	-2	-4	-6	52*	73*
COc1cnc(-c2cccc(C(F)(F)F)c2)c(NC(=O)c2cc3ccccc3s2)n1	.	.	-10	.	.	.	.
COc1cc(/C=C2\SC(=Nc3ccc(Cl)c(C(=O)O)c3)NC2=O)c(Br)c(Br)c1O	.	40*	-12	.	.	28*	48*
Cc1cccc(C)c1NC(=S)NC(=O)c1cccc(Cl)c1	.	.	-6	.	.	.	.
C/C(=N/NC(=O)c1cccs1)c1cccc(NC(=O)C2CC2)c1	29	36*	-3	-18	-1	-5	8
COc1cccc(/C=N/Nc2ncnc(Cl)c2N)c1O	54	-1	-5	-1	-3	.	.
COc1ccc(CC(N)c2csc(NC(=O)Nc3ccccc3-c3ccccc3)n2)cc1 (stereo not drawn)	.	.	-8	.	.	.	.
C[C@@H]1CNC(=O)c2c(C(=O)N[C@H](C)c3ccccc3)ncn21	.	.	-4	.	.	.	.
OC(c1ccc(F)cc1)c1ncc(-c2ccc3ccccc3c2)[nH]1 (stereo not drawn)	.	.	-2	.	.	.	.
CN1CCN(C(=O)C[C@@H]2CC[C@@H]3[C@H](COC[C@@H](O)CN3Cc3cccc(Cl)c3)O2)CC1	.	.	-4	.	.	.	.
COc1ccc([C@@H]2CC=C(C(=O)O)[C@H](c3ccc(F)cc3)N2S(=O)(=O)c2ccccc2C)cc1	35	.	7	-26	-18	.	.
COc1ccc(-n2c(=S)[nH]c3[nH]ncc3c2=O)cc1	3	23*	-5	0	-7	0	4
O=C(c1nnsc1S(=O)c1ccc(Cl)cc1)N1CCOCC1 (stereo not drawn)	.	25*	-4	.	.	37*	92*
c1coc(-c2nc3c4ccccc4ccn3c2Cc2ccsc2)c1	.	.	-1	.	.	.	.
CCOc1ccc(-c2cc(NC(=O)c3c(F)cccc3F)c(C(=O)O)s2)cc1	.	51*	-11	.	.	26*	28*
COc1ccc(OC)c(S(=O)(=O)NCc2nc3nc(C)cc(C)n3n2)c1	-1	-13	-2	-2	-3	.	.
Cc1ccc(NC(=O)c2ccccc2F)cc1S(=O)(=O)N1CCCCCC1	5	22*	3	-35	-4	-10	54*
CC(C)n1c(-c2ccco2)csc1=Nc1cccnc1	74*	30*	-8	36	48*	36*	52*
COc1ccc(C2C(Oc3ccccc3C)C(=O)N2Cc2ccc(F)cc2)cc1OC (stereo not drawn)	36	28*	-5	-16	-8	16	20
CC(C)C[C@H]1COc2cc(N3CCC[C@H]3CO)ccc2S(=O)(=O)N1	.	.	-6	.	.	.	.
CC1CN=C(NS(=O)(=O)c2ccccc2)N1 (stereo not drawn)	.	.	-1	.	.	.	.
COc1ccc(O)c(/C=N/NC(=S)NCCc2ccccc2)c1	20	-21	-7	-17	0	.	.
Nc1nc(O)c(N=Nc2ccc(S(N)(=O)=O)cc2)c(=O)[nH]1	.	-1	0	.	.	.	.
Cc1ccccc1NC(=O)Cn1nnc(S(=O)(=O)c2ccc(C(C)(C)C)cc2)c1N	5	28*	2	13	10	34*	10
OC(CNC1CCCCC1)CON=C1CCSc2c(Cl)cccc21 (stereo not drawn)	.	.	-8	.	.	.	.
SMILES	OX1R antag-1	GPR7 antag	GalR3 antagonist	OX1R antag-2	CHO parental Ca	GPR7 antag conf	MCHR1 antagonist
CC(=O)c1ccc(N2CCN(c3ccc(S(=O)(=O)NCCCN(C)C)cc3[N+](=O)[O-])CC2)cc1	48	2	-9	-3	18	.	.
CCCCC[n+]1cccc2c3ccccc3ccc21	46	12	-2	-22	-3	.	.
CN(C)c1cccc2c(S(=O)(=O)NCC3CCN(C(=O)C(=O)c4cccs4)CC3)cccc12	.	.	0	.	.	.	.
O=C(NCc1ccc(F)cc1)N1[C@H]2CC[C@@H]1C=C(c1ccc(F)cc1OCc1ccccc1)C2	.	.	-1	.	.	.	.
CC(=O)c1cccc(NC(=O)CSc2nnc(C(C)N(C)C)n2-c2ccc(F)cc2)c1 (stereo not drawn)	28	35*	-5	-25	-16	10	-4
Cc1cc(C(=O)N2CCC2(C)C(=O)NS(=O)(=O)c2cccc(OC(F)F)c2)nn1C (stereo not drawn)	.	.	5	.	.	.	.
O=CNc1cc(-c2cccc(F)c2)cn2c(-c3ccc(F)c(Cl)c3)cnc12	.	.	2	.	.	.	.
Cc1ccc(OCc2nc(C#N)c(N3CCN(Cc4ccccc4)CC3)o2)cc1	32	43*	-8	-22	-12	44*	51*
FC(F)Sc1ccc(NC(=S)NCC2CCCCC2)cc1	32	34*	-7	2	22	58*	75*
CCN(CC)S(=O)(=O)c1cc(C(=O)OC)ccc1Cl	11	37*	-5	-6	-10	-1	-4
Cc1ccccc1NC(=O)CSCc1nc(N)nc(Nc2ccccc2C)n1	30	21*	-4	-11	-9	-2	6
CC(C)[C@@H](C)/C=C/[C@@H](C)[C@H]1CC[C@@H]2[C@]1(C)CCC1[C@]23C=C[C@]2(C[C@@H](O)CC[C@]12C)N(c1ncc(C(F)(F)F)cc1Cl)O3 (stereo partly drawn)	.	.	-5	.	.	.	.
O=C(Nc1ccc(OC(F)F)cc1)Nc1cccc(C(F)(F)F)c1	45*	39*	-6	50*	60*	54*	68*
COc1ccc2c(c1)C(C)=CC(C)(C)N2S(=O)(=O)c1ccc(NC(C)=O)cc1	11	24*	-6	-12	4	32*	44*
CC(=O)Nc1cccc(-c2ccnc3c2CC(C)(C(=O)Nc2cccc(OC(F)(F)F)c2)O3)c1 (stereo not drawn)	.	.	-6	.	.	.	.
CC(=O)Nc1ccc(C(=O)OCCC(C)C)cc1	10	25*	-6	-7	-10	11	-2
Cc1ccc(-n2c(SCC(=O)N3CC(=O)Nc4ccccc43)nc3ccccc3c2=O)cc1	22	27*	-2	-23	-15	6	-10
O=C(O)c1ccc2c(c1Nc1ccccc1)C(=O)c1ccccc1C2=O	12	-7	-9	-21	-4	.	.
O=C(N/N=C/c1ccc(O)cc1)c1ccc(COc2cc(Cl)ccc2Cl)o1	5	53*	-3	67*	59*	68*	78*
O=C(COc1cccc(NC(=O)c2cccc([N+](=O)[O-])c2)c1)c1ccc(F)cc1	22	29*	-1	1	0	35*	70*
COCCN1Cc2cc(C(=O)OC)c3c(c2C1=O)c1cc(F)ccc1n3S(=O)(=O)c1ccc(C)cc1	.	.	-7	.	.	.	.
